ChEMBL document CHEMBL5344415, “Synthesis and Characterization of Phenylalanine Amides Active against Mycobacterium abscessus and Other Mycobacteria” (J Med Chem, 2023)
Converted amounts (≈) assume the structure as drawn.

What was measured:
[1] = tested on: Mycolicibacterium smegmatis; assay: Antibacterial activity against Mycobacterium smegmatis mc2 155 expressing tomato RFP assessed as bacterial growth inhibition incubated for 3 days in 7H9 medium by RFP fluorescence based broth microdilution method; assay type: functional; settings: mc2 155, 72 h, time 3 day
Method in brief: (§1)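 Broth microdilution in 7H9 with 10 % ADS and 0.05 % Tween 80. Twofold nine-point dilution series. Inoculum 5 x 10⁵ cells/mL taken from a mid-log preculture. Incubation at 37 °C, 3 days for M. smegmatis and M. abscessus, 5 days for M. intracellulare. Read-out by RFP fluorescence (ex 544/em 590 nm). Controls were 1 % DMSO and 100 μM amikacin. MIC₉₀ from duplicates, averaged.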

[2] = tested on: Mycobacterium tuberculosis; assay: Antibacterial activity against Mycobacterium tuberculosis H37Rv ATCC 27294 assessed as bacterial growth inhibition incubated for 7 days in 7H9 medium by optical density based microplate reader analysis; assay type: functional; settings: H37Rv ATCC 27294, 168 h, time 7 day
Method in brief: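 Compounds serially diluted in flat-bottom 96-well plates. Mid-log culture mixed in to a final OD₆₀₀ of 0.05. Sealed plates incubated in humidified boxes at 37 °C for 7 days with shaking at 80 rpm. Turbidity read at 600 nm. MIC₉₀ taken from dose–response curves. Two biological replicates, averaged.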

[3] = tested on: Mycobacteroides abscessus; assay: Antibacterial activity against Mycobacterium abscessus ATCC 19977 expressing tomato RFP assessed as bacterial growth inhibition incubated for 3 days in 7H9 medium by RFP fluorescence based broth microdilution method; assay type: functional; settings: ATCC 19977, 72 h, time 3 day; method in brief: as §1
[4] = tested on: Mycobacteroides abscessus; assay: Antibacterial activity against Mycobacterium abscessus ATCC 19977 expressing tomato RFP assessed as bacterial growth inhibition incubated for 3 days in MHII medium by RFP fluorescence based broth microdilution method; assay type: functional; settings: ATCC 19977, 72 h, time 3 day
Method in brief: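 Broth microdilution in MHII broth with 0.05 % Tween 80, against the RFP-expressing strain. Twofold nine-point dilution series. Inoculum 5 x 10⁵ cells/mL from a mid-log preculture. Incubated 3 days at 37 °C. Read-out by RFP fluorescence (ex 544/em 590 nm). Controls were 1 % DMSO and 100 μM amikacin. MIC₉₀ from duplicates, averaged.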

[5] = tested on: Mycobacterium intracellulare; assay: Antibacterial activity against Mycobacterium intracellulare ATCC 35761 expressing tomato RFP assessed as bacterial growth inhibition incubated for 5 days in 7H9 medium by RFP fluorescence based broth microdilution method; assay type: functional; settings: ATCC 35761, 120 h, time 5 day; method in brief: as §1
[6] = tested on: Mycobacteroides abscessus; assay: Antibacterial activity against Mycobacterium abscessus Bamboo harboring inactive clarithromycin-sensitive erm41 C28 sequevar assessed as bacterial growth inhibition incubated for 3 days in 7H9 medium by optical density based method; assay type: functional; settings: 72 h, time 3 day
[7] = tested on: Mycobacteroides abscessus; assay: Antibacterial activity against Mycobacterium abscessus ATCC 19977 expressing tomato RFP infected in human THP-1 cells assessed as bacterial growth inhibition incubated for 4 days in RPMI medium by RFP fluorescence based assay; assay type: functional; settings: ATCC 19977, 96 h, time 4 day
Method in brief: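 RFP M. abscessus washed, moved into RPMI, filtered through 5 µm and opsonised with 10 % human serum for 30 min. THP-1 cells infected at MOI 5:1 with PMA 40 ng/mL for 4 h at 37 °C, then washed. Infected cells (1x10⁵/well) given a ten-point twofold series. Incubated 4 days at 37 °C, 5 % CO₂. Cells PFA-fixed and DAPI-stained. RFP quantified by imaging. Controls were DMSO and 1.5 µM bedaquiline. Duplicate.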

[8] = tested on: A-375; assay: Cytotoxicity against human A-375 cells assessed as reduction in cell viability incubated for 72 hrs by SRB assay; assay type: toxicity, cell-based
[9] = tested on: HT-29; assay: Cytotoxicity against human HT-29 cells assessed as reduction in cell viability incubated for 72 hrs by SRB assay; assay type: toxicity, cell-based
[10] = tested on: MCF7; assay: Cytotoxicity against human MCF7 cells assessed as reduction in cell viability incubated for 72 hrs by SRB assay; assay type: toxicity, cell-based
[11] = tested on: A2780; assay: Cytotoxicity against human A2780 cells assessed as reduction in cell viability incubated for 72 hrs by SRB assay; assay type: toxicity, cell-based
[12] = Cytotoxicity against mouse NIH3T3 cells assessed as reduction in cell viability incubated for 72 hrs by SRB assay; assay type: toxicity, cell-based; settings: mouse, NIH3T3 cells
[13] = tested on: HeLa; assay: Cytotoxicity against human HeLa cells assessed as reduction in cell viability incubated for 72 hrs by SRB assay; assay type: toxicity, cell-based
[14] = Kinetic solubility of compound in PBS at 0.78 to 500 uM measured immediately by nephelometric method; assay type: physicochemical; settings: buffer, dose 0.78-500 µM
Method in brief: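 DMSO stocks prediluted in DMSO, then diluted 1:50 into PBS (2 % DMSO final) and read immediately by nephelometry at 0.78–500 μM; blank-corrected data fitted by segmental regression; quadruplicates from one stock.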

O=C(N[C@H](Cc1ccsc1)C(=O)Nc1ccccc1N1CCOCC1)c1cccs1
MIC90 [1]: 1.56 µM (≈ 0.689 µg/mL) | MIC90 [2]: 3.13 µM (≈ 1.38 µg/mL) | MIC90 [3]: 12.5 µM (≈ 5.52 µg/mL) | MIC90 [4]: 12.5 µM (≈ 5.52 µg/mL) | MIC90 [5]: 1.56 µM (≈ 0.689 µg/mL) | MIC50 [6]: 2.3 µM (≈ 1.02 µg/mL) | MIC90 [6]: 7 µM (≈ 3.09 µg/mL) | MIC50 [7]: 12.5 µM (≈ 5.52 µg/mL) | MIC90 [7]: 50 µM (≈ 22.1 µg/mL) | EC50 [8]: > 30 µM | EC50 [9]: > 30 µM | EC50 [10]: > 30 µM | EC50 [11]: > 30 µM | EC50 at 72 h [12]: > 30 µM | EC50 [13]: > 30 µM | Kinetic_solubility [14]: 30 µM

O=C(N[C@H](Cc1ccsc1)C(=O)Nc1ccccc1N1CC[S+]([O-])CC1)c1cccs1
MIC90 [1]: 3.13 µM (≈ 1.48 µg/mL) | MIC90 [2]: 6.25 µM (≈ 2.96 µg/mL) | MIC90 [3]: 6.25 µM (≈ 2.96 µg/mL) | MIC90 [4]: 12.5 µM (≈ 5.92 µg/mL) | MIC90 [5]: 0.2 µM (≈ 0.0947 µg/mL) | MIC50 [6]: 3.4 µM (≈ 1.61 µg/mL) | MIC90 [6]: 15 µM (≈ 7.1 µg/mL) | MIC50 [7]: 12.5 µM (≈ 5.92 µg/mL) | MIC90 [7]: 100 µM (≈ 47.4 µg/mL) | EC50 [8]: > 30 µM | EC50 [9]: > 30 µM | EC50 [10]: > 30 µM | EC50 [11]: > 30 µM | EC50 at 72 h [12]: > 30 µM | EC50 [13]: > 30 µM | Kinetic_solubility [14]: 74 µM

O=C(N[C@H](Cc1cccs1)C(=O)Nc1ccccc1N1CC[S+]([O-])CC1)c1ccccc1F
MIC90 [1]: 1.56 µM (≈ 0.758 µg/mL) | MIC90 [2]: 1.56 µM (≈ 0.758 µg/mL) | MIC90 [3]: 6.25 µM (≈ 3.04 µg/mL) | MIC90 [4]: 12.5 µM (≈ 6.07 µg/mL) | MIC90 [5]: 0.2 µM (≈ 0.0971 µg/mL) | MIC50 [6]: 1.8 µM (≈ 0.874 µg/mL) | MIC90 [6]: 6.5 µM (≈ 3.16 µg/mL) | MIC50 [7]: 6.25 µM (≈ 3.04 µg/mL) | MIC90 [7]: 50 µM (≈ 24.3 µg/mL) | EC50 [8]: 29.3 µM | EC50 [9]: > 30 µM | EC50 [10]: 28.9 µM | EC50 [11]: 29 µM | EC50 at 72 h [12]: > 30 µM | EC50 [13]: > 30 µM | Kinetic_solubility [14]: 96 µM

O=C(N[C@H](Cc1ccccc1)C(=O)Nc1cc(F)ccc1N1CC[S+]([O-])CC1)c1cccs1
MIC90 [1]: 1.56 µM (≈ 0.758 µg/mL) | MIC90 [2]: 0.4 µM (≈ 0.194 µg/mL) | MIC90 [3]: 1.56 µM (≈ 0.758 µg/mL) | MIC90 [4]: 3.13 µM (≈ 1.52 µg/mL) | MIC90 [5]: 0.05 µM (≈ 0.0243 µg/mL) | MIC50 [6]: 0.28 µM (≈ 0.136 µg/mL) | MIC90 [6]: 1.9 µM (≈ 0.923 µg/mL) | MIC50 [7]: 0.78 µM (≈ 0.379 µg/mL) | MIC90 [7]: 25 µM (≈ 12.1 µg/mL) | EC50 [8]: > 30 µM | EC50 [9]: > 30 µM | EC50 [10]: > 30 µM | EC50 [11]: > 30 µM | EC50 at 72 h [12]: > 30 µM | EC50 [13]: > 30 µM | Kinetic_solubility [14]: 131 µM

O=C(N[C@H](Cc1cccs1)C(=O)Nc1ccccc1N1CC[S+]([O-])CC1)c1cccs1
MIC90 [1]: 3.13 µM (≈ 1.48 µg/mL) | MIC90 [2]: 3.13 µM (≈ 1.48 µg/mL) | MIC90 [3]: 12.5 µM (≈ 5.92 µg/mL) | MIC90 [4]: 12.5 µM (≈ 5.92 µg/mL) | MIC90 [5]: 0.2 µM (≈ 0.0947 µg/mL) | MIC50 [6]: 1.3 µM (≈ 0.616 µg/mL) | MIC90 [6]: 5.8 µM (≈ 2.75 µg/mL) | MIC50 [7]: 12.5 µM (≈ 5.92 µg/mL) | MIC90 [7]: 100 µM (≈ 47.4 µg/mL) | EC50 [8]: > 30 µM | EC50 [9]: > 30 µM | EC50 [10]: > 30 µM | EC50 [11]: > 30 µM | EC50 at 72 h [12]: > 30 µM | EC50 [13]: > 30 µM | Kinetic_solubility [14]: 60 µM

O=C(N[C@H](Cc1ccsc1)C(=O)Nc1ccccc1N1CCOCC1)c1ccccc1F
MIC90 [1]: 1.56 µM (≈ 0.708 µg/mL) | MIC90 [2]: 3.13 µM (≈ 1.42 µg/mL) | MIC90 [3]: 12.5 µM (≈ 5.67 µg/mL) | MIC90 [4]: 12.5 µM (≈ 5.67 µg/mL) | MIC90 [5]: 0.78 µM (≈ 0.354 µg/mL) | MIC50 [6]: 1.9 µM (≈ 0.862 µg/mL) | MIC90 [6]: 7 µM (≈ 3.17 µg/mL) | MIC50 [7]: 6.25 µM (≈ 2.83 µg/mL) | MIC90 [7]: 25 µM (≈ 11.3 µg/mL) | EC50 [8]: > 30 µM | EC50 [9]: > 30 µM | EC50 [10]: > 30 µM | EC50 [11]: > 30 µM | EC50 at 72 h [12]: > 30 µM | EC50 [13]: > 30 µM | Kinetic_solubility [14]: 31 µM

O=C(N[C@H](Cc1ccc(O)cc1)C(=O)Nc1cc(F)ccc1N1CCSCC1)c1ccccc1F
MIC90 [1]: 6.25 µM (≈ 3.11 µg/mL) | MIC90 [2]: 1.56 µM (≈ 0.776 µg/mL) | MIC90 [4]: 50 µM (≈ 24.9 µg/mL) | MIC90 [5]: 0.2 µM (≈ 0.0995 µg/mL) | MIC50 [6]: 1.7 µM (≈ 0.846 µg/mL) | MIC90 [6]: 15 µM (≈ 7.46 µg/mL) | MIC50 [7]: 6.25 µM (≈ 3.11 µg/mL) | MIC90 [7]: 25 µM (≈ 12.4 µg/mL) | EC50 [8]: > 30 µM | EC50 [9]: > 30 µM | EC50 [10]: > 30 µM | EC50 [11]: > 30 µM | EC50 at 72 h [12]: > 30 µM | EC50 [13]: > 30 µM | Kinetic_solubility [14]: 58 µM
